Bioassay records from PubChem BioAssay.
This is a sample that favours compounds with a hit; in the whole collection about 1.2% have one here.
MsrA inhibitor – inhibitors of bovine MsrA; inhibition, % at 15.5 µM; actives 0.75% (n = 360,000); purified bovine MsrA, absorbance read-out; AID 651718; in the data active = inhibition above about 4.5%
MsrA act – bovine methionine sulfoxide reductase A activation | purified bovine MsrA, absorbance read-out | activation, % at 10.6 µM | actives 0.3% (n = 360,000) | AID 602163; in the data active = activation above about 7.5%
procasp3 activ – activates human procaspase-3; recombinant procaspase-3 D3A, Ac-DEVD-pNA absorbance 405 nm; activation, % at 8.5 µM; actives 0.11% (n = 330,000);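 active = activation above the mean of all tested compounds plus 3 SD, cut at about 21% in these data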
Target sequence (P42574 whole entry D9A/D28A/D175A): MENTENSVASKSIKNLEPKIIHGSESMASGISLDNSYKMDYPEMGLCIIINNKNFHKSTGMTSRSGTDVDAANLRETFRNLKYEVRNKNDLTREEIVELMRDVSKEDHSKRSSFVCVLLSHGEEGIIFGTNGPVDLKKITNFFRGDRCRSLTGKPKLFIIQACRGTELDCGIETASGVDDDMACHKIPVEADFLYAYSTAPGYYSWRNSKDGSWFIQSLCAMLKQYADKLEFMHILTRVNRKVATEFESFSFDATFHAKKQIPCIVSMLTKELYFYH
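Test system: Procaspase-3 D3A mutant, all three cleavage aspartates alanine | Dosing: Single dose, 8.5 µM nominal compound, 0.8% DMSO | Schedule: 1 h preincubation, 2 h reaction | Technique: 405 nm absorbance of p-nitroaniline, reads at 0 and 120 min | Repeats: One well per compound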
proCasp7 act – activates human procaspase-7, counter-screen for procaspase-3 activators | recombinant procaspase-7, Ac-DEVD-pNA absorbance 405 nm; D23A/D198A/D206A triple mutant, cannot self-cleave; scale: DMSO 0, 5 µM enzyme 100 | activation, % at 8.5 µM | actives 0.093% (n = 330,000) | AID 463210;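 active = percent activation above the screen-wide mean plus 3 SD, cut at about 25% in these data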
Target sequence (P55210 whole entry D23A/D198A/D206A): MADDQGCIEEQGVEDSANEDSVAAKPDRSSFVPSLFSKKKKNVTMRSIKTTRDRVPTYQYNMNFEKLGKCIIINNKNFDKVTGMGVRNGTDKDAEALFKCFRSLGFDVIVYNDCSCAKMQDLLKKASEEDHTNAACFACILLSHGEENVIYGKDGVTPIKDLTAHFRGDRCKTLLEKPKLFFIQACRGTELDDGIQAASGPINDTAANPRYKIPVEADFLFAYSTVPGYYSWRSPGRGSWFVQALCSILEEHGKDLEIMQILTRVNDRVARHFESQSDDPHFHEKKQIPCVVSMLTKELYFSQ
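signal = Epi-absorbance of released pNA at 405 nm, two timepoints | assay system = Uncleavable procaspase-7 mutant enzyme | reagent = Ac-DEVD-pNA substrate, 400 µM as added | times = 1 h enzyme–compound preincubation and 2 h substrate reaction, both 25 °C | benchmarks = low DMSO alone, high DMSO plus 5 µM PC-7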
MsrA act confirm – confirmation of bovine methionine sulfoxide reductase A activators. shares compounds with MsrA act. purified bovine MsrA, absorbance read-out. activation, % at 10.6 µM. actives 12% (n = 1,000). AID 602270; in the data active = activation above about 4%;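 also: enzyme coupled to thioredoxin and thioredoxin reductase with NADPH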
Of the large screens only hits and unclear results are named; the others gave an inactive call (follow-up assays come after a bar, where shown).

Fc1ccc(C(c2ccc(F)cc2)N2CCN(C/C=C/c3ccccc3)CC2)cc1	MsrA act 8.4 | MsrA act confirm inactive
CC1CCCN(C2=C(NS(=O)(=O)c3ccc(Br)cc3)C(=O)c3ccccc3C2=O)C1 (stereo not given)	MsrA act 8.9 | MsrA act confirm inactive
COC(=O)c1cc2c(c3c4cc(OC)ccc4n(S(=O)(=O)c4ccc(OC)cc4)c13)C(=O)N(Cc1ccco1)C2	none (no result: MsrA act, procasp3 activ, proCasp7 act)
CN(Cc1cccs1)c1ncnc2sccc12	none
COC(=O)CCCNC(=O)c1ccc2oc(CCCc3ccccc3)nc2c1	MsrA act 11.2 | MsrA act confirm inactive
Cc1c(Cl)cccc1-c1ccc(CNCc2ccccn2)o1	MsrA act 7.7 | MsrA act confirm inactive
Cc1cc(Br)c2nc(-c3ccc(F)cc3)c(Cc3cccc(Cl)c3)n2c1	none (no result: MsrA act, procasp3 activ, proCasp7 act)
Cc1ccc(-n2sc3cc(F)ccc3c2=O)c(C)c1	MsrA act 14 (no result: procasp3 activ, proCasp7 act) | MsrA act confirm inactive
CCc1ccc2c(c1)c1nc(C)sc1n2CC	MsrA act 26.0 | MsrA act confirm inactive
O=C1NC(Cc2ccccc2)c2nc3cc(F)ccc3c(=O)n2-c2ncccc21 (stereo not given)	none (no result: procasp3 activ, proCasp7 act)
C=C(C)C1Cc2c(C)nn(-c3cccc4ccccc34)c2C1 (stereo not given)	MsrA act 8.0 | MsrA act confirm inactive
Cc1ccccc1OCC(=O)N/N=C/c1ccc([N+](=O)[O-])o1	none
Nc1ncnc2nc(SCc3ccccc3)[nH]c12	MsrA act 7.8 | MsrA act confirm inactive
CN(C(=O)c1cccc(NC(=O)Cc2cccc(NC(=O)C3CCN(C(=O)c4ccccc4)CC3)c2)c1)C1CC1	MsrA act 8.7 (no result: procasp3 activ, proCasp7 act) | MsrA act confirm inactive
O=C(/C=C/c1ccccc1)C1=C(O)C(=O)N(CCO)C1c1cccc([N+](=O)[O-])c1 (stereo not given)	MsrA act 9.9 | MsrA act confirm inactive
CCCNS(=O)(=O)c1ccc(OCC(=O)NCc2ccco2)cc1	MsrA act 16 | MsrA act confirm inactive
CN[C@H]1C[C@H]2c3[nH]c4c(-c5ccccc5)cccc4c3CCN2C[C@H]1[C@H](C)O	none (no result: MsrA act, procasp3 activ, proCasp7 act)
CC(=O)NNC(=S)NC(=O)c1ccc(C)cc1	none
COCCN1Cc2cc(C(=O)OC)c3c(c2C1=O)c1ccccc1n3S(=O)(=O)c1ccc(OC)cc1	none (no result: MsrA act, procasp3 activ, proCasp7 act)
CC(C)(C)Nc1nc(SCC(=O)Nc2ccccc2)nc(N2CCOCC2)n1	none
CCOc1ccc2c(c1)C(C)=CC(C)(C)N2S(=O)(=O)c1ccc(NC(C)=O)cc1	MsrA act 8.2 | MsrA act confirm inactive
Cc1ccc(OCC(=O)Nn2c(C)nc3ccccc3c2=O)c(C(C)C)c1	MsrA act 8.2 | MsrA act confirm inactive
COC(=O)C1=C(C)N(Cc2cccc(C(F)(F)F)c2)C(=NCC2CC2)NC1c1cccc(C(F)(F)F)c1 (stereo not given)	none (no result: MsrA act, procasp3 activ, proCasp7 act)
CC(C)[C@H](NC(=O)c1ccco1)C(=O)N1CCC[C@H]1C(=O)NCc1ccccc1	none (no result: MsrA act, procasp3 activ, proCasp7 act)
COc1ccc(N(CC(=O)NCc2cccnc2)S(=O)(=O)c2ccccc2)c(OC)c1	MsrA act 13 | MsrA act confirm inactive
COc1cc(/C=N/n2nnnc2N)ccc1OC(C)=O	none (no result: procasp3 activ, proCasp7 act)
COc1cc(NC(=O)c2cccs2)c(C(=O)OCC(=O)NC(=O)NCc2ccccc2)cc1OC	MsrA act 7.9 | MsrA act confirm inactive
COc1cc(-c2nc(=S)[nH][nH]2)cc(OC)c1OC	MsrA act 8.1 | MsrA act confirm 4.8
C[C@@H]1CN([C@H](C)CO)C(=O)CCCn2nncc2CO[C@@H]1CN(C)S(=O)(=O)c1ccc2c(c1)OCCCO2	MsrA act 12 (no result: procasp3 activ, proCasp7 act) | MsrA act confirm inactive
Nc1nc2ccccc2n1/N=C/c1ccc([N+](=O)[O-])s1	MsrA act 8.0 | MsrA act confirm 7.8
COc1cc(/C=N/NC2=NS(=O)(=O)c3ccccc32)ccc1OC(C)=O	none
N/C(=N\C(=S)Nc1ccc2c(c1)OCO2)c1ccccc1	none (no result: procasp3 activ, proCasp7 act)
COc1cccc(C(c2sc3ncnn3c2O)N2CC(C)OC(C)C2)c1 (stereo not given)	MsrA act 8.1 | MsrA act confirm inactive
Cc1ccc(N2C(=O)CC(N3CCN(c4ccc(F)cc4)CC3)C2=O)c(C)c1 (stereo not given)	none
Cc1ccc(NC(C)C(=O)N/N=C/c2c[nH]c3ccccc23)cc1 (stereo not given)	none
CN(C)c1nc(NC(C)(C)C)nc(SCC(=O)Nc2ccccc2)n1	MsrA act 7.7 | MsrA act confirm inactive
CCOC(=O)c1nn(-c2ccc(C)cc2)c(=O)c2c(N)scc12	MsrA act 8.6 | MsrA act confirm inactive
Cc1cc(Oc2cccnc2)ccc1NC(=O)Cc1c(C)[nH]c2ccccc12	none (no result: MsrA act, procasp3 activ, proCasp7 act)
CC(=O)NNC(=S)NC(=O)c1ccccc1	MsrA act 8.3 | MsrA act confirm inactive
O=C(O)c1ccc(NC2=C(Cl)C(=O)c3ccccc3C2=O)cc1	none
FC(F)(F)c1ccccc1CN1CCCc2nc(-c3ccc(Br)cc3)ccc21	none (no result: MsrA act, procasp3 activ, proCasp7 act)
CC(C)(C)NC(=O)/C=C/c1ccc(C(F)(F)F)cc1	MsrA act 8.2 | MsrA act confirm inactive
CN(CCc1cnn(C)c1)Cc1nc(Cc2ccccc2)no1	MsrA act 10 | MsrA act confirm inactive
O=C(Nc1cccc(C(=O)O)c1)/C(=C\c1ccc2c(c1)OCO2)NC(=O)c1ccco1	none
C[C@H](CO)N1C[C@H](C)[C@@H](CN(C)C(=O)Nc2ccc3c(c2)OCO3)OCc2cn(nn2)CCCC1=O	none (no result: MsrA act, procasp3 activ, proCasp7 act)
COc1cc2c(cc1OC)C(=O)C(Br)CC2 (stereo not given)	MsrA act 13.8 (no result: MsrA inhibitor, procasp3 activ, proCasp7 act) | MsrA act confirm inactive
COC(=O)[C@@H](C)NC(=O)c1ccc2oc(CCc3ccccc3)nc2c1	none
COc1ccc(-c2nc(=S)[nH][nH]2)cc1	none
CC(OC(=O)c1cccc(S(=O)(=O)N2CCCCC2)c1)C(=O)NC1CCCCC1C (stereo not given)	MsrA act 20.6 | MsrA act confirm inactive
CSc1ccc(-c2nc(O)c3cnccn23)cc1	MsrA act 10 | MsrA act confirm inactive
CCOC(=O)C1=CCC(c2ccc([N+](=O)[O-])cc2)N(S(=O)(=O)c2ccc(C)cc2)C1 (stereo not given)	none (no result: MsrA act, procasp3 activ, proCasp7 act)
Cc1c(NC(=O)C(C)N2C(=O)C3CCCCC3C2=O)c(=O)n(-c2ccccc2)n1C (stereo not given)	MsrA act 10.4 | MsrA act confirm inactive
COc1ccc(/C=C(/NC(=O)c2ccccc2)C(=O)NCc2ccncc2)cc1	none
CCOC(=O)Cn1cc(-c2ccccc2)nn1	MsrA act 8.3 | MsrA act confirm inactive
CN(Cc1ccccc1F)c1ncnc2sccc12	MsrA act 14.4 | MsrA act confirm inactive
CCc1c(-c2ccccc2Br)ncn1CCc1ccccc1OC	none (no result: MsrA act, procasp3 activ, proCasp7 act)
Cc1nn(-c2ccccc2)c2nc(-c3ccco3)cc(C(=O)O)c12	none
COCc1cc(N2CCN(C(=O)OC(C)(C)C)C[C@H]2C)ccc1N1CCN(Cc2ccccc2)[C@@H](C)C1	none (no result: MsrA act, procasp3 activ, proCasp7 act)
COc1ccccc1OCC(=O)N/N=C/C=C/c1ccc([N+](=O)[O-])o1	MsrA act 10 | MsrA act confirm inactive
CN(CCCC(=O)Nc1ccncc1)S(=O)(=O)c1ccc(Cl)cc1	MsrA act 7.9 | MsrA act confirm inactive
